Data: ChEMBL document CHEMBL4145462, “Nitrogen-containing ecdysteroid derivatives vs. multi-drug resistance in cancer: Preparation and antitumor activity of oximes, oxime ethers and a lactam” (Eur J Med Chem, 2018)
pIC50: −log10 of the molar value.

Legend:
[1] = Synergistic cytotoxicity against mouse L5178 cells assessed as combination index at ED75 using 150:1 test compound to doxorubicin ratio after 48 hrs by MTT-based checkerboard microplate method; format: functional
Summary of the method: (§1)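 Checkerboard microplate combinations of compound with doxorubicin at constant molar ratios. 5 × 10^4 cells/well in McCoy's 5A, 48 h at 37°C, 5% CO2. MTT added to 0.5 mg/mL final for 4 h, SDS/HCl overnight, OD read at 540 and 630 nm. Combination indices derived per ratio for 50%, 75% and 90% growth inhibition by median-effect analysis.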

[2] = Synergistic cytotoxicity against mouse L5178 cells expressing human ABCB1 assessed as combination index at ED75 using 15:1 test compound to doxorubicin ratio after 48 hrs by MTT-based checkerboard microplate method; format: functional; summary of the method: as §1
[3] = Cytotoxicity against mouse L5178 cells after 48 hrs by MTT assay; format: functional, cell-based; details: L5178, 48 h
Summary of the method: (§2)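 Parental mouse lymphoma L5178 and the MDR line made by pHa MDR1/A retrovirus transfection, selected with 60 µg/L colchicine. Grown in McCoy's 5A with horse serum at 37°C, 5% CO2. 5 x 10^4 cells/well, serial compound dilutions, 48 h. MTT added to 0.5 mg/mL final for 4 h, then 10% SDS in 0.01 M HCl overnight, OD read at 540 and 630 nm. IC50 taken as median cytotoxic activity (Dm) from control lanes of checkerboard plates, n=2.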

[4] = Synergistic cytotoxicity against mouse L5178 cells assessed as combination index at ED75 using 600:1 test compound to doxorubicin ratio after 48 hrs by MTT-based checkerboard microplate method; format: functional; summary of the method: as §1
[5] = Synergistic cytotoxicity against mouse L5178 cells assessed as combination index at ED90 using 150:1 test compound to doxorubicin ratio after 48 hrs by MTT-based checkerboard microplate method; format: functional; summary of the method: as §1
[6] = Synergistic cytotoxicity against mouse L5178 cells assessed as combination index at ED90 using 300:1 test compound to doxorubicin ratio after 48 hrs by MTT-based checkerboard microplate method; format: functional; summary of the method: as §1
[7] = Synergistic cytotoxicity against mouse L5178 cells expressing human ABCB1 assessed as combination index at ED50 using 60:1 test compound to doxorubicin ratio after 48 hrs by MTT-based checkerboard microplate method; format: functional; summary of the method: as §1
[8] = Synergistic cytotoxicity against mouse L5178 cells expressing human ABCB1 assessed as combination index at ED75 using 3.75:1 test compound to doxorubicin ratio after 48 hrs by MTT-based checkerboard microplate method; format: functional; summary of the method: as §1
ABCB1 (P-glycoprotein) = ABCB1 (P-glycoprotein) (Homo sapiens, UniProt P08183); test: Inhibition of human ABCB1 expressed in mouse L5178 cells assessed as increase in rhodamine-123 accumulation at 20 uM after 10 mins by flow cytometric analysis relative to control; format: cell-based; details: mouse L5178 cells expressing human ABCB1, probe rhodamine-123
Summary of the method: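 Cells at 2 × 10^6/mL were preincubated 10 min with compound. Rhodamine 123 then added to 5.2 µM final, 20 min at 37 °C. Cells washed twice in PBS, resuspended and read by flow cytometry. Percent inhibition was scaled between MDR-cell accumulation (0%) and parental L5178 accumulation (100%). Controls: 100 nM tariquidar (positive) and 2% DMSO (negative).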

[9] = Synergistic cytotoxicity against mouse L5178 cells expressing human ABCB1 assessed as combination index at ED90 using 60:1 test compound to doxorubicin ratio after 48 hrs by MTT-based checkerboard microplate method; format: functional; summary of the method: as §1
[10] = Synergistic cytotoxicity against mouse L5178 cells expressing human ABCB1 assessed as combination index at ED75 using 30:1 test compound to doxorubicin ratio after 48 hrs by MTT-based checkerboard microplate method; format: functional; summary of the method: as §1
[11] = Synergistic cytotoxicity against mouse L5178 cells expressing human ABCB1 assessed as combination index at ED50 using 30:1 test compound to doxorubicin ratio after 48 hrs by MTT-based checkerboard microplate method; format: functional; summary of the method: as §1
[12] = Synergistic cytotoxicity against mouse L5178 cells expressing human ABCB1 assessed as combination index at ED50 using 7.5:1 test compound to doxorubicin ratio after 48 hrs by MTT-based checkerboard microplate method; format: functional; summary of the method: as §1
[13] = Synergistic cytotoxicity against mouse L5178 cells expressing human ABCB1 assessed as combination index at ED50 using 3.75:1 test compound to doxorubicin ratio after 48 hrs by MTT-based checkerboard microplate method; format: functional; summary of the method: as §1
[14] = Synergistic cytotoxicity against mouse L5178 cells expressing human ABCB1 assessed as combination index at ED90 using 7.5:1 test compound to doxorubicin ratio after 48 hrs by MTT-based checkerboard microplate method; format: functional; summary of the method: as §1
[15] = Synergistic cytotoxicity against mouse L5178 cells expressing human ABCB1 assessed as combination index at ED75 using 60:1 test compound to doxorubicin ratio after 48 hrs by MTT-based checkerboard microplate method; format: functional; summary of the method: as §1
[16] = Synergistic cytotoxicity against mouse L5178 cells expressing human ABCB1 assessed as combination index at ED75 using 7.5:1 test compound to doxorubicin ratio after 48 hrs by MTT-based checkerboard microplate method; format: functional; summary of the method: as §1
[17] = Synergistic cytotoxicity against mouse L5178 cells assessed as combination index at ED50 using 37.5:1 test compound to doxorubicin ratio after 48 hrs by MTT-based checkerboard microplate method; format: functional; summary of the method: as §1
[18] = Synergistic cytotoxicity against mouse L5178 cells assessed as combination index at ED50 using 300:1 test compound to doxorubicin ratio after 48 hrs by MTT-based checkerboard microplate method; format: functional; summary of the method: as §1
[19] = Synergistic cytotoxicity against mouse L5178 cells expressing human ABCB1 assessed as combination index at ED50 using 15:1 test compound to doxorubicin ratio after 48 hrs by MTT-based checkerboard microplate method; format: functional; summary of the method: as §1
[20] = Synergistic cytotoxicity against mouse L5178 cells assessed as combination index at ED75 using 300:1 test compound to doxorubicin ratio after 48 hrs by MTT-based checkerboard microplate method; format: functional; summary of the method: as §1
MCF7 = test: Antiproliferative activity against human MCF7 cells after 72 hrs by MTT assay; format: functional, cell-based; details: MCF7, 72 h
Summary of the method: (§3)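 Cells grown in MEM with 10% FCS, 1% non-essential amino acids and 1% penicillin-streptomycin. Seeded at 5000 cells/well, exposed to 0.1–30.0 µM compound for 72 h. MTT (5 mg/ml solution) was then added for 4 h, formazan dissolved in DMSO, and absorbance read at 545 nm. Cisplatin served as positive control. IC50 came from sigmoidal dose–response fits (log inhibitor vs normalized response, variable slope).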

[21] = Synergistic cytotoxicity against mouse L5178 cells expressing human ABCB1 assessed as combination index at ED90 using 3.75:1 test compound to doxorubicin ratio after 48 hrs by MTT-based checkerboard microplate method; format: functional; summary of the method: as §1
HeLa = test: Antiproliferative activity against human HeLa cells after 72 hrs by MTT assay; format: functional, cell-based; summary of the method: as §3
[22] = Cytotoxicity against mouse L5178 cells expressing human ABCB1 after 48 hrs by MTT assay; format: functional, cell-based; details: L5178, 48 h; summary of the method: as §2
[23] = Synergistic cytotoxicity against mouse L5178 cells expressing human ABCB1 assessed as combination index at ED90 using 30:1 test compound to doxorubicin ratio after 48 hrs by MTT-based checkerboard microplate method; format: functional; summary of the method: as §1
[24] = Synergistic cytotoxicity against mouse L5178 cells expressing human ABCB1 assessed as combination index at ED90 using 15:1 test compound to doxorubicin ratio after 48 hrs by MTT-based checkerboard microplate method; format: functional; summary of the method: as §1

Sequence of ABCB1 (P-glycoprotein) (P08183 whole entry): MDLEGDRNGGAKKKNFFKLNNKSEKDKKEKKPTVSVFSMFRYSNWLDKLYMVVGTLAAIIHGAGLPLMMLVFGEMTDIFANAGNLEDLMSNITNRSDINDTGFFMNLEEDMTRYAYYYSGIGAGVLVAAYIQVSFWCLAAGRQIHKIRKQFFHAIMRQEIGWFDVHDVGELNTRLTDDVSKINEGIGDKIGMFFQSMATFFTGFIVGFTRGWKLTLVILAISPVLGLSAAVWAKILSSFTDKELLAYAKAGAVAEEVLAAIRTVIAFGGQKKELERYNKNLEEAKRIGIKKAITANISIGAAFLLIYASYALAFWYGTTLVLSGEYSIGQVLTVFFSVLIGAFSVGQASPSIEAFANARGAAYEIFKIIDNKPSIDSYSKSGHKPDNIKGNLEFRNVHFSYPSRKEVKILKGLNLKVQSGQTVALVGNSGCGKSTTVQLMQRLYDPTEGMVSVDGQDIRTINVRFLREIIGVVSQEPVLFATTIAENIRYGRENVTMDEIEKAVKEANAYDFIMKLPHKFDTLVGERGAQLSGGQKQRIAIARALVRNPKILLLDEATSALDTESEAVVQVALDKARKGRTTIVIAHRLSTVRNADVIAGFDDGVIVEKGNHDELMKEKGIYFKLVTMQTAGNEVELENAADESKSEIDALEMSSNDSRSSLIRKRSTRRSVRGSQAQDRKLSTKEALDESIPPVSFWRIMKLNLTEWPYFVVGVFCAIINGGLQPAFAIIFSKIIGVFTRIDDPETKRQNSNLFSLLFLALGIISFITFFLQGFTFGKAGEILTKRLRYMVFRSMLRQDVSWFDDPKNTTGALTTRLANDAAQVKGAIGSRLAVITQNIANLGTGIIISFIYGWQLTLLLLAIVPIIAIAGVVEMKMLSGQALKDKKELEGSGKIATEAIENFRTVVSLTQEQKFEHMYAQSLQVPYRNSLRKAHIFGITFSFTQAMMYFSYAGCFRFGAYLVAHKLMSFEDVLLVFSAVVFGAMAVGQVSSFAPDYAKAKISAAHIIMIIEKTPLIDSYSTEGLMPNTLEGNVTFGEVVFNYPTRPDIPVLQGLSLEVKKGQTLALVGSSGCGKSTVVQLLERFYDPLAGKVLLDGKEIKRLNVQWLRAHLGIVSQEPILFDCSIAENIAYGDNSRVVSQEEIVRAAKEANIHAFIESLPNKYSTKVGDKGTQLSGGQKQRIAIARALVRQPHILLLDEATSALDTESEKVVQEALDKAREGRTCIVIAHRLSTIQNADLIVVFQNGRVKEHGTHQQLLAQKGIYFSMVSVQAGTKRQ

CC(C)(O)CC[C@H]1OC(C)(C)O[C@]1(C)[C@H]1CC=C2C3=C/C(=N/OC(C)(C)C)[C@@H]4C[C@H]5OC(C)(C)O[C@H]5C[C@]4(C)[C@H]3CC[C@@]21C
CI [1]: 0.63 | CI [2]: 0.32 | pIC50 [3]: 4.20 | CI [4]: 0.91 | CI [5]: 0.79 | CI [6]: 1.07 | CI [7]: 0.47 | CI [8]: 0.29 | inhibition at 10 min, 20 µM (ABCB1 (P-glycoprotein)): 78.8% | CI [9]: 0.53 | CI [10]: 0.32 | CI [11]: 0.34 | CI [12]: 0.34 | CI [13]: 0.42 | CI [14]: 0.23 | CI [15]: 0.5 | CI [16]: 0.26 | CI [17]: 0.53 | CI [18]: 1.05 | CI [19]: 0.5 | CI [20]: 1.06 | pIC50 (MCF7): 4.76 | CI [21]: 0.23 | pIC50 (HeLa): 4.68 | pIC50 [22]: 4.29 | CI [23]: 0.31 | CI [24]: 0.33

CO/N=C1/C=C2C3=CC[C@H]([C@@]4(C)OC(C)(C)O[C@@H]4CCC(C)(C)O)[C@@]3(C)CC[C@@H]2[C@@]2(C)C[C@@H]3OC(C)(C)O[C@@H]3C[C@@H]12
CI [1]: 0.67 | CI [2]: 0.17 | pIC50 [3]: 4.34 | CI [4]: 1.2 | CI [5]: 0.64 | CI [6]: 0.87 | CI [7]: 0.33 | CI [8]: 0.17 | inhibition at 10 min, 20 µM (ABCB1 (P-glycoprotein)): 106% | CI [9]: 0.36 | CI [10]: 0.22 | CI [11]: 0.21 | CI [12]: 0.17 | CI [13]: 0.2 | CI [14]: 0.15 | CI [15]: 0.34 | CI [16]: 0.16 | CI [17]: 0.77 | CI [18]: 0.85 | CI [19]: 0.75 | CI [20]: 0.83 | pIC50 (MCF7): 4.74 | CI [21]: 0.14 | pIC50 (HeLa): 4.81 | pIC50 [22]: 4.27 | CI [23]: 0.24 | CI [24]: 0.16

CC(C)(O)CC[C@H]1OC(C)(C)O[C@]1(C)[C@H]1CC=C2C3=C/C(=N\OC(C)(C)C)[C@@H]4C[C@H]5OC(C)(C)O[C@H]5C[C@]4(C)[C@H]3CC[C@@]21C
CI [1]: 0.85 | CI [2]: 0.27 | pIC50 [3]: 4.19 | CI [4]: 0.89 | CI [5]: 0.84 | CI [6]: 1.02 | CI [7]: 0.51 | CI [8]: 0.26 | inhibition at 10 min, 20 µM (ABCB1 (P-glycoprotein)): 94% | CI [9]: 0.64 | CI [10]: 0.38 | CI [11]: 0.36 | CI [12]: 0.27 | CI [13]: 0.31 | CI [14]: 0.23 | CI [15]: 0.57 | CI [16]: 0.24 | CI [17]: 1.16 | CI [18]: 0.77 | CI [19]: 0.89 | CI [20]: 0.87 | pIC50 (MCF7): 4.71 | CI [21]: 0.24 | pIC50 (HeLa): 4.58 | pIC50 [22]: 4.18 | CI [23]: 0.41 | CI [24]: 0.28
